Broadly, the IC50 is the concentration needed to halve the response being measured.

The source made the active and inactive calls. No cut-off for these calls is given here.

From ChEMBL document CHEMBL4354819, “Discovery of Novel Small Molecule Dual Inhibitors Targeting Toll-Like Receptors 7 and 8” (J Med Chem, 2019) come the findings set out here.

For series [1], the target named is T1, Toll-like receptor 8 (Homo sapiens, UniProt Q9NR97).
T1 sequence (Q9NR97 whole entry): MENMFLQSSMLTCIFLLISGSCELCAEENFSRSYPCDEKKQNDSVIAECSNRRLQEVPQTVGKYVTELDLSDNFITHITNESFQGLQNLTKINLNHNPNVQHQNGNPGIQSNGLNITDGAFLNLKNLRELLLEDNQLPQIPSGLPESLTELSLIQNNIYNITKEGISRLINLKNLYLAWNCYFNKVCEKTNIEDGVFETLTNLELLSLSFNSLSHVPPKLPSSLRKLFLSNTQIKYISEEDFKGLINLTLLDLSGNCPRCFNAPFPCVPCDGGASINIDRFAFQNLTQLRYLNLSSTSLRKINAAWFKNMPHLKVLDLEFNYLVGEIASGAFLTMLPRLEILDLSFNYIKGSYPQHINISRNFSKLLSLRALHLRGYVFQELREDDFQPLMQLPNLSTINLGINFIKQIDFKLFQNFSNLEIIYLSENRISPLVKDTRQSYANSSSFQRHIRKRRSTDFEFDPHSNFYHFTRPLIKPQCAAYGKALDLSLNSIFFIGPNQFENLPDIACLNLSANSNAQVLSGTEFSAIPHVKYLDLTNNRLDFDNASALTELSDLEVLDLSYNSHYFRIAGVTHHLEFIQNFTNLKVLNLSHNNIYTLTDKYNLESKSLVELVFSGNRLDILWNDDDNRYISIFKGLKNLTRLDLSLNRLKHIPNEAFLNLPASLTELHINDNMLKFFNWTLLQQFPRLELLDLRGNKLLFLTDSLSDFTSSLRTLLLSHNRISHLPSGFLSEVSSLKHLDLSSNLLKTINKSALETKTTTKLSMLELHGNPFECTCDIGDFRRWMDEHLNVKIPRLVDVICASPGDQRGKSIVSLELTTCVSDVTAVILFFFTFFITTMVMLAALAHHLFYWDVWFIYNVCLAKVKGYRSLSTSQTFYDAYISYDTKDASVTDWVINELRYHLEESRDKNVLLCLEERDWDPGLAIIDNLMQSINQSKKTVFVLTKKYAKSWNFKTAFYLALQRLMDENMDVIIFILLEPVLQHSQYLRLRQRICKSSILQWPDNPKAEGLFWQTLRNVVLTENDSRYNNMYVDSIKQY
In words: Inhibition of human TLR8 expressed in HEK293 cells assessed as reduction in R848-induced NFkappaB production incubated for 16 hrs by quanti-blue SEAP assay. It counts as cell-based. In a few lines:
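HEK 293-Blue cells stably expressing hTLR7 or hTLR8 with an inducible SEAP reporter were incubated 16 h with compound under 1 µg/mL R848 stimulation. SEAP was read at 620 nm. Data were normalized to the R848 control, and IC50 was taken from concentration-response curves. […] Mean ± s.d., n = 3 independent experiments.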

Series [2] concerns HEK293. The series is described as follows: Cytotoxicity against human HEK293 cells transfected with human TLR7 assessed as reduction in cell viability at 100 uM incubated for 16 hrs by WST-1 assay. Type of series: cell-based. Conditions: hek293, 16 h. A general note: Formazan colour is commonly taken as a measure of viable cells.
The subject of series [3] is HEK293. The series is described as follows: Cytotoxicity against human HEK293 cells transfected with human TLR8 assessed as reduction in cell viability at 100 uM incubated for 16 hrs by WST-1 assay. It counts as cell-based. Conditions: hek293, 16 h.
For series [4], the system named is RAW264.7. In words: Cytotoxicity against mouse RAW264.7 cells assessed as reduction in cell viability at 0.5 to 20 uM incubated for 16 hrs by WST-1 assay. Conditions: raw264.7, 16 h. It counts as cell-based.
The target in series [5] is T2, Toll-like receptor 8 (Homo sapiens) (UniProt Q9NR97).
T2 sequence (whole entry): T1 sequence (Q9NR97 whole entry)
The series is described as follows: Inhibition of human TLR8 expressed in HEK293 cells assessed as reduction in ssRNA-induced NFkappaB production at 5 uM incubated for 16 hrs by quanti-blue SEAP assay. Type of series: cell-based. In short, it runs like this:
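HEK 293 hTLR8 SEAP reporter cells were stimulated with ssRNA (ssRNA-Lyo-40) and incubated with compound for 16 h. Data were normalized as (raw − untreated)/(ligand + solvent − untreated), with ligand + solvent set as 100%. Mean ± s.d., n = 3 independent experiments.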

The subject of series [6] is THP-1. In words: Inhibition of IFN mediated immune response in human THP1 cells assessed as inhibition of 3p-hpRNA-induced RIG1 signalling pathway at 0.5 to 5 uM incubated for 16 hrs by luciferase assay. It counts as functional, cell-based. In short, it runs like this: (§1)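 THP1-Dual monocytes carrying Lucia luciferase and SEAP reporters were stimulated with 3p-hpRNA (RIG-I agonist) or Y-form dsDNA G3-YSD (cGAS agonist), with or without compound. Secreted Lucia luciferase luminescence was measured as the type I IFN read-out. Mean ± s.d., n = 3 independent experiments.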

For series [7], the system named is THP-1. In words: Inhibition of IFN mediated immune response in human THP1 cells assessed as inhibition of G3-YSD-induced cGAS signalling pathway at 0.5 to 5 uM incubated for 16 hrs by luciferase assay. Type of series: functional, cell-based. In short, it runs like this: as §1
The target of series [8] is T2, Toll-like receptor 8 (Homo sapiens). In words: Inhibition of human TLR8 expressed in HEK293 cells assessed as reduction in TNFalpha-induced NFkappaB production incubated for 16 hrs by quanti-blue SEAP assay. Type of series: cell-based. In short, it runs like this:
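HEK 293 hTLR8 SEAP reporter cells were stimulated with recombinant hTNF-α and incubated with compound for 16 h. SEAP absorbance was read at 620 nm and compared with 50% DMSO-treated and untreated wells.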

The target is the same in series [9]. In words: Inhibition of human TLR8 expressed in HEK293 cells assessed as reduction in TNFalpha production incubated for 24 hrs by ELISA. Type of series: cell-based. In general terms: An ELISA detects its analyte on a solid surface through an enzyme-linked reagent.
For series [10] the target is unchanged. In words: Inhibition of human TLR8 expressed in HEK293 cells assessed as reduction in IL1beta production incubated for 24 hrs by ELISA. It counts as cell-based.
The test system of series [11] is HEK293. In words: Cytotoxicity against human HEK293 cells transfected with human TLR8 assessed as reduction in cell viability at 0.5 to 20 uM incubated for 16 hrs by WST-1 assay. It counts as cell-based. Conditions: hek293, 16 h.
Series [12] relates to HEK293. In words: Cytotoxicity against human HEK293 cells transfected with human TLR7 assessed as reduction in cell viability at 0.5 to 20 uM incubated for 16 hrs by WST-1 assay. It counts as cell-based. Conditions: hek293, 16 h.

As to `O=C(Nc1ccc(Oc2cc(C(F)(F)F)cc(C(F)(F)F)c2)cc1)c1c(F)cccc1Cl`, in [1], the IC50 turned out to be 1640 nM.

For `O=C(Nc1ccc(Oc2cc(C(F)(F)F)cc(C(F)(F)F)c2)cc1)c1c(F)cccc1I`, the IC50 in series [1] is 1040 nM. Besides, the Activity entry in series [2] was “Toxic”; in series [3], “Toxic”; in series [4], “Non-Toxic”; in [11] it was “Non-Toxic”; in series [12], “Non-Toxic”. Moreover, the inhibition result in series [5], in [6] and in series [7] was “inactive” in each case. For the same compound, the inhibition result in series [8], in [9] and in series [10] was “Active” each time.

As to `O=[N+]([O-])c1c(I)cccc1Oc1ccc(-c2nnco2)cc1`, the IC50 in [1] was 300 nM. The Activity entry in series [2] was “Toxic”; in series [3], “Toxic”; in series [4], “Non-Toxic”; in series [11] it was “Non-Toxic”; in [12] it was “Non-Toxic”. The inhibition entry in [5], in [8], in series [9] and in series [10] was “Active” each time. Further, the inhibition result in series [6] and in [7] was “inactive” in each case.

Take `O=C(Nc1ccc(Oc2cncc(C(F)(F)F)c2)cc1)c1c(F)cccc1Cl`: the IC50 in series [1] was determined as 2870 nM. In addition, the Activity result is recorded as “Toxic” in [2]; “Toxic” in series [3]; “Non-Toxic” in series [4]; “Non-Toxic” in series [11]; “Non-Toxic” in series [12]. The inhibition result in series [5], in series [6] and in [7] was “inactive” each time. The inhibition result in series [8], in series [9] and in series [10] was “Active” throughout.
